Legend:
Format in all cases: functional
SF-539 = assay: Cytotoxicity against human SF539 cells assessed as cell growth at 10 uM; settings: read-out: Activity
In short: (§1)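 NCI-60 screen: cells grown in RPMI 1640 with 5% FBS and 2 mM L-glutamine, plated at 5000–40,000 cells/well according to doubling time, and preincubated 24 h at 37 °C, 5% CO2. The single 10 µM dose (DMSO stock) was added, then incubated 48 h. Cells were TCA-fixed and stained with 0.4% SRB, read at 515 nm, and growth % calculated against time-zero and control plates.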

SNB-19 = assay: Cytotoxicity against human SNB19 cells assessed as cell growth at 10 uM; settings: read-out: Activity; in short: as §1
SNB-75 = assay: Cytotoxicity against human SNB75 cells assessed as cell growth at 10 uM; settings: read-out: Activity; in short: as §1
U-251 = assay: Cytotoxicity against human U251 cells assessed as cell growth at 10 uM; settings: read-out: Activity; in short: as §1
LOX IMVI = assay: Cytotoxicity against human LOXIMVI cells assessed as cell growth at 10 uM; settings: read-out: Activity; in short: as §1
Malme-3M = assay: Cytotoxicity against human MALME-3M cells assessed as cell growth at 10 uM; settings: read-out: Activity; in short: as §1
M14 = assay: Cytotoxicity against human M14 cells assessed as cell growth at 10 uM; settings: read-out: Activity; in short: as §1
MDA-MB-435 = assay: Cytotoxicity against human MDA-MB-435 cells assessed as cell growth at 10 uM; settings: read-out: Activity; in short: as §1
SK-MEL-2 = assay: Cytotoxicity against human SK-MEL-2 cells assessed as cell growth at 10 uM; settings: read-out: Activity; in short: as §1
SK-MEL-28 = assay: Cytotoxicity against human SK-MEL-28 cells assessed as cell growth at 10 uM; settings: read-out: Activity; in short: as §1
SK-MEL-5 = assay: Cytotoxicity against human SK-MEL-5 cells assessed as cell growth at 10 uM; settings: read-out: Activity; in short: as §1
UACC-257 = assay: Cytotoxicity against human UACC257 cells assessed as cell growth at 10 uM; settings: read-out: Activity; in short: as §1
UACC-62 = assay: Cytotoxicity against human UACC62 cells assessed as cell growth at 10 uM; settings: read-out: Activity; in short: as §1
IGROV-1 = assay: Cytotoxicity against human IGROV1 cells assessed as cell growth at 10 uM; settings: read-out: Activity
In short: (§2)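 Single-dose NCI-60 screen at 10 µM. Cells were grown in RPMI 1640 with 5% FBS and 2 mM L-glutamine, then treated for 48 h at 37 °C. Protein was measured by SRB staining with absorbance at 515 nm. Percentage growth was recorded, and inhibition percentage was calculated as 100 minus growth percentage.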

OVCAR-3 = assay: Cytotoxicity against human OVCAR-3 cells assessed as cell growth at 10 uM; settings: read-out: Activity; in short: as §1
OVCAR-4 = assay: Cytotoxicity against human OVCAR4 cells assessed as cell growth at 10 uM; settings: read-out: Activity; in short: as §1
OVCAR-5 = assay: Cytotoxicity against human OVCAR5 cells assessed as cell growth at 10 uM; settings: read-out: Activity; in short: as §1
OVCAR-8 = assay: Cytotoxicity against human OVCAR8 cells assessed as cell growth at 10 uM; settings: read-out: Activity; in short: as §1
NCI/ADR-RES = assay: Cytotoxicity against human NCI/ADR-RES cells assessed as cell growth at 10 uM; settings: read-out: Activity; in short: as §1
SK-OV-3 = assay: Cytotoxicity against human SKOV3 cells assessed as cell growth at 10 uM; settings: read-out: Activity; in short: as §1
786-0 = assay: Cytotoxicity against human 786-0 cells assessed as cell growth at 10 uM; settings: read-out: Activity; in short: as §2
A498 = assay: Cytotoxicity against human A498 cells assessed as cell growth at 10 uM; settings: read-out: Activity; in short: as §2
ACHN = assay: Cytotoxicity against human ACHN cells assessed as cell growth at 10 uM; settings: read-out: Activity; in short: as §2
CAKI-1 = assay: Cytotoxicity against human Caki1 cells assessed as cell growth at 10 uM; settings: read-out: Activity; in short: as §2
RXF 393 = assay: Cytotoxicity against human RXF393 cells assessed as cell growth at 10 uM; settings: read-out: Activity; in short: as §1
SN12C = assay: Cytotoxicity against human SN12C cells assessed as cell growth at 10 uM; settings: read-out: Activity; in short: as §1
TK-10 = assay: Cytotoxicity against human TK10 cells assessed as cell growth at 10 uM; settings: read-out: Activity; in short: as §1
UO-31 = assay: Cytotoxicity against human UO31 cells assessed as cell growth at 10 uM; settings: read-out: Activity; in short: as §1
PC-3 = assay: Cytotoxicity against human PC3 cells assessed as cell growth at 10 uM; settings: read-out: Activity; in short: as §1
DU-145 = assay: Cytotoxicity against human DU145 cells assessed as cell growth at 10 uM; settings: read-out: Activity; in short: as §2
MCF7 = assay: Cytotoxicity against human MCF7 cells assessed as cell growth at 10 uM; settings: read-out: Activity; in short: as §1
MDA-MB-231 = assay: Cytotoxicity against human MDA-MB-231 cells assessed as cell growth at 10 uM; settings: read-out: Activity; in short: as §1
[1] = Cytotoxicity against human Hs 578T cells assessed as cell growth at 10 uM; settings: read-out: Activity; in short: as §2
BT-549 = assay: Cytotoxicity against human BT549 cells assessed as cell growth at 10 uM; settings: read-out: Activity; in short: as §2
T47D = assay: Cytotoxicity against human T47D cells assessed as cell growth at 10 uM; settings: read-out: Activity; in short: as §1
MDA-MB-468 = assay: Cytotoxicity against human MDA-MB-468 cells assessed as cell growth at 10 uM; settings: read-out: Activity; in short: as §1
[2] = Growth inhibition of human NCI60 cells at 10 uM after 48 hrs by sulforhodamine B assay relative to control; settings: NCI60, 48 h, read-out: GI
In short: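 Single-dose NCI screen at 10 µM across the 60-line panel, 48 h exposure at 37 °C after a 24 h preincubation. Adherent cells were fixed with cold TCA and stained with 0.4% SRB, and absorbance was read at 515 nm. Inhibition % was taken as 100 minus growth %, and the mean across all lines was reported.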

CCRF-CEM = assay: Cytotoxicity against human CCRF-CEM cells assessed as cell growth at 10 uM; settings: read-out: Activity; in short: as §2
HL-60(TB) = assay: Cytotoxicity against human HL-60(TB) cells assessed as cell growth at 10 uM; settings: read-out: Activity
In short: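 NCI 60-cell panel screen at a single concentration of 10 µM. Cells are grown in RPMI 1640 with 5% FBS and 2 mM L-glutamine and read by SRB protein staining at 515 nm. Percent growth is measured relative to time-zero and untreated controls; inhibition % is 100 minus growth %.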

K562 = assay: Cytotoxicity against human K562 cells assessed as cell growth at 10 uM; settings: read-out: Activity; in short: as §2
MOLT-4 = assay: Cytotoxicity against human MOLT4 cells assessed as cell growth at 10 uM; settings: read-out: Activity; in short: as §1
[3] = Cytotoxicity against human […] cells assessed as cell growth at 10 uM; settings: read-out: Activity; in short: as §1
SR = assay: Cytotoxicity against human SR cells assessed as cell growth at 10 uM; settings: read-out: Activity; in short: as §1
A549 = assay: Cytotoxicity against human A549 cells assessed as cell growth at 10 uM; settings: read-out: Activity; in short: as §2
EKVX = assay: Cytotoxicity against human EKVX cells assessed as cell growth at 10 uM; settings: read-out: Activity; in short: as §2
HOP-62 = assay: Cytotoxicity against human HOP62 cells assessed as cell growth at 10 uM; settings: read-out: Activity; in short: as §2
HOP-92 = assay: Cytotoxicity against human HOP92 cells assessed as cell growth at 10 uM; settings: read-out: Activity; in short: as §2
NCI-H226 = assay: Cytotoxicity against human NCI-H226 cells assessed as cell growth at 10 uM; settings: read-out: Activity; in short: as §1
NCI-H23 = assay: Cytotoxicity against human NCI-H23 cells assessed as cell growth at 10 uM; settings: read-out: Activity; in short: as §1
NCI-H322M = assay: Cytotoxicity against human NCI-H322M cells assessed as cell growth at 10 uM; settings: read-out: Activity; in short: as §1
NCI-H460 = assay: Cytotoxicity against human NCI-H460 cells assessed as cell growth at 10 uM; settings: read-out: Activity; in short: as §1
NCI-H522 = assay: Cytotoxicity against human NCI-H522 cells assessed as cell growth at 10 uM; settings: read-out: Activity; in short: as §1
COLO 205 = assay: Cytotoxicity against human COLO205 cells assessed as cell growth at 10 uM; settings: read-out: Activity; in short: as §2
HCC 2998 = assay: Cytotoxicity against human HCC2998 cells assessed as cell growth at 10 uM; settings: read-out: Activity; in short: as §2
HCT-116 = assay: Cytotoxicity against human HCT116 cells assessed as cell growth at 10 uM; settings: read-out: Activity; in short: as §2
HCT-15 = assay: Cytotoxicity against human HCT15 cells assessed as cell growth at 10 uM; settings: read-out: Activity; in short: as §2
HT-29 = assay: Cytotoxicity against human HT-29 cells assessed as cell growth at 10 uM; settings: read-out: Activity; in short: as §2
KM12 = assay: Cytotoxicity against human KM12 cells assessed as cell growth at 10 uM; settings: read-out: Activity; in short: as §1
SW-620 = assay: Cytotoxicity against human SW620 cells assessed as cell growth at 10 uM; settings: read-out: Activity; in short: as §1
SF-268 = assay: Cytotoxicity against human SF268 cells assessed as cell growth at 10 uM; settings: read-out: Activity; in short: as §1
SF-295 = assay: Cytotoxicity against human SF295 cells assessed as cell growth at 10 uM; settings: read-out: Activity; in short: as §1

COc1cc(C)cc(-c2nn(CC#N)cc2-c2ccnc(-c3ccc(C#N)cc3)c2)c1
growth at 10 µM (SF-539): 89.1% | growth at 10 µM (SNB-19): 79.1% | growth at 10 µM (SNB-75): 57.4% | growth at 10 µM (U-251): 91.2% | growth at 10 µM (LOX IMVI): 80.7% | growth at 10 µM (Malme-3M): 111% | growth at 10 µM (M14): 104% | growth at 10 µM (MDA-MB-435): 102% | growth at 10 µM (SK-MEL-2): 89.9% | growth at 10 µM (SK-MEL-28): 104% | growth at 10 µM (SK-MEL-5): 63.4% | growth at 10 µM (UACC-257): 89.8% | growth at 10 µM (UACC-62): 59.4% | growth at 10 µM (IGROV-1): 90.9% | growth at 10 µM (OVCAR-3): 102% | growth at 10 µM (OVCAR-4): 76.2% | growth at 10 µM (OVCAR-5): 97.9% | growth at 10 µM (OVCAR-8): 84.2% | growth at 10 µM (NCI/ADR-RES): 76.8% | growth at 10 µM (SK-OV-3): 90.3% | growth at 10 µM (786-0): 96.5% | growth at 10 µM (A498): 82.2% | growth at 10 µM (ACHN): 81.4% | growth at 10 µM (CAKI-1): 82.2% | growth at 10 µM (RXF 393): 76.5% | growth at 10 µM (SN12C): 85.1% | growth at 10 µM (TK-10): 84.7% | growth at 10 µM (UO-31): 64.2% | growth at 10 µM (PC-3): 85.9% | growth at 10 µM (DU-145): 109% | growth at 10 µM (MCF7): 43.3% | growth at 10 µM (MDA-MB-231): 80.8% | growth at 10 µM [1]: 93.4% | growth at 10 µM (BT-549): 99.3% | growth at 10 µM (T47D): 37.6% | growth at 10 µM (MDA-MB-468): 42.9% | inhibition of growth at 10 µM [2]: 14.4% | growth at 10 µM (CCRF-CEM): 85.6% | growth at 10 µM (HL-60(TB)): 93.6% | growth at 10 µM (K562): 82% | growth at 10 µM (MOLT-4): 71.8% | growth at 10 µM [3]: 89.7% | growth at 10 µM (SR): 106% | growth at 10 µM (A549): 83.6% | growth at 10 µM (EKVX): 92% | growth at 10 µM (HOP-62): 96.5% | growth at 10 µM (HOP-92): 75.3% | growth at 10 µM (NCI-H226): 78.8% | growth at 10 µM (NCI-H23): 83.1% | growth at 10 µM (NCI-H322M): 91.3% | growth at 10 µM (NCI-H460): 104% | growth at 10 µM (NCI-H522): 70.4% | growth at 10 µM (COLO 205): 95.8% | growth at 10 µM (HCC 2998): 89.3% | growth at 10 µM (HCT-116): 80.3% | growth at 10 µM (HCT-15): 75.9% | growth at 10 µM (HT-29): 85.2% | growth at 10 µM (KM12): 102% | growth at 10 µM (SW-620): 101% | growth at 10 µM (SF-268): 106% | growth at 10 µM (SF-295): 102%

Reference: ChEMBL document CHEMBL1165950, “Design and synthesis of new potent anticancer pyrazoles with high FLT3 kinase inhibitory selectivity” (Bioorg Med Chem, 2010)
